The test system of one experiment is HeLa. Briefly: Antiproliferative activity against human HeLa cells assessed as reduction in cell viability after 24 hrs by MTT assay. In kind it is functional, cell-based. A digest of the protocol: (§1)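 Cells held in DMEM with 10% heat-inactivated FBS, penicillin and streptomycin at 37 °C, 5% CO2. HeLa seeded at 5000 cells/well or MCF-7 at 10,000 cells/well, grown overnight, then exposed to compounds at 0.0–200.0 µM (two-fold steps) for 24 h. MTT 0.5 mg/mL for 4 h at 37 °C, formazan dissolved in DMSO, absorbance read at 545 nm with 630 nm reference.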

In a further experiment the test system is MCF7. The experiment in a line: Antiproliferative activity against human MCF7 cells assessed as growth inhibition after 24 hrs by MTT assay. In kind it is functional, cell-based. The settings on record: MCF7, 24 h. A digest of the protocol:
as §1

Experiment [1] has as its target cGMP-inhibited 3',5'-cyclic phosphodiesterase 3A (Homo sapiens, UniProt Q14432). Briefly: Inhibition of human PDE3A expressed in Sf9 cells using cAMP as substrate after 60 mins by IMAP TR-FRET assay. Background: TR-FRET usually uses a lanthanide donor and a delayed reading to cut background.

The text below walks through data of ChEMBL document CHEMBL4725245, “The synthesis and biological evaluation of nucleobases/tetrazole hybrid compounds: A new class of phosphodiesterase type 3 (PDE3) inhibitors” (Bioorg Med Chem, 2020).

By IC50 is commonly meant the concentration at which inhibition is half-maximal.

Sequence of cGMP-inhibited 3',5'-cyclic phosphodiesterase 3A (Q14432 whole entry): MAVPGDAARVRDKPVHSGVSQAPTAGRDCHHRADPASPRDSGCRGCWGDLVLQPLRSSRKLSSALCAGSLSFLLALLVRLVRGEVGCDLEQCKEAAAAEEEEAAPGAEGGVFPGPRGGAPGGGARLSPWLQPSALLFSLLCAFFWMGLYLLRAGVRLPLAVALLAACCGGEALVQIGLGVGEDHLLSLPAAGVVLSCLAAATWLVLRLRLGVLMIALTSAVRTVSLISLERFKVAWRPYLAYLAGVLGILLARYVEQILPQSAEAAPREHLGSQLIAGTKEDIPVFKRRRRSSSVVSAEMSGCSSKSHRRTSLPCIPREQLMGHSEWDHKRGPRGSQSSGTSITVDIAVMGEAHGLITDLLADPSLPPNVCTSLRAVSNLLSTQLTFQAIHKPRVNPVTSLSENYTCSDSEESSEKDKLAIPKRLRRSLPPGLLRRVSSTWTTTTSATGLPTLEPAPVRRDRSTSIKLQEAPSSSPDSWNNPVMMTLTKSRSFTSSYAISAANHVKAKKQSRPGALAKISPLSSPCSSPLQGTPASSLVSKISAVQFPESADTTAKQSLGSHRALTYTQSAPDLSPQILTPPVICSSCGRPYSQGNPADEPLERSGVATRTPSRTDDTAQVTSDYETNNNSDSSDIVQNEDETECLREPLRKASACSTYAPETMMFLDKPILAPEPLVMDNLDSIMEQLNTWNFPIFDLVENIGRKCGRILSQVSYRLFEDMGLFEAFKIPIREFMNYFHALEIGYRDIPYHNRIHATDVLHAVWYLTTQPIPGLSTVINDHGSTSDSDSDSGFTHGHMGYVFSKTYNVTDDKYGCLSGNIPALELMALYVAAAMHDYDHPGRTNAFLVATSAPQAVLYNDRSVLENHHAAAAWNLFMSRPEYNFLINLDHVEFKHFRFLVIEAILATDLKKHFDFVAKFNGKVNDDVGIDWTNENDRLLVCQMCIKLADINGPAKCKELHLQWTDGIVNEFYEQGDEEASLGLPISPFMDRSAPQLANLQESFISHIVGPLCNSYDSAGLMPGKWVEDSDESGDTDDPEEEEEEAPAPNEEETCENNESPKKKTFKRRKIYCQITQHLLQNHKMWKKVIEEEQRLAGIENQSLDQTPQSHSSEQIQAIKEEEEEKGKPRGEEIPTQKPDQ

On to `Nc1nc2c(ncn2CCCOc2ccc(-c3nnn[nH]3)cc2)c(=O)[nH]1`, for which the IC50 with HeLa turned out to be 18.4 µM; in the experiment on MCF7, 25.7 µM.

For `Nc1nc2c(ncn2CCCCOc2ccc(-c3nnn[nH]3)cc2)c(=O)[nH]1`, the IC50 in the experiment on HeLa is 68 µM; with MCF7, 90.5 µM.

With `O=c1ccnc(SCCCOc2ccc(-c3nnn[nH]3)cc2)[nH]1`, the results for the IC50 in the experiment on HeLa and in the experiment with MCF7 were 57.7 µM and 80.7 µM, respectively.

In the case of `Cn1cnc2c1c(=O)n(CCCOc1ccc(-c3nnn[nH]3)cc1)c(=O)n2C`, the IC50 in the experiment with HeLa worked out at 61.1 µM; in the experiment on MCF7, 73.3 µM.

For `O=c1ccnc(SCCCCOc2ccc(-c3nnn[nH]3)cc2)[nH]1`, the IC50 with HeLa stood at 50.6 µM; with MCF7, 68.4 µM; in experiment [1] it was 0.00513 µM.

As to `Cn1c(=O)c2c(ncn2CCCOc2ccc(-c3nnn[nH]3)cc2)n(C)c1=O`, the IC50 with HeLa amounted to 55.3 µM; with MCF7, 74.7 µM; in experiment [1] it was 0.00583 µM.

Turning to `Nc1ncnc2c1ncn2CCCOc1ccc(-c2nnn[nH]2)cc1`, the IC50 with HeLa was found to be 21.1 µM; in the experiment with MCF7 it was 29.4 µM.

Turning to `O=c1cnn(CCCCOc2ccc(-c3nnn[nH]3)cc2)c(=O)[nH]1`, the IC50 was found to be 63.3 µM with HeLa and 76 µM in the experiment with MCF7.

Turning to `Cn1cnc2c1c(=O)n(CCCCOc1ccc(-c3nnn[nH]3)cc1)c(=O)n2C`, the IC50 was 59.9 µM with HeLa and 73.7 µM in the experiment with MCF7.

As for `O=c1ccn(CCCOc2ccc(-c3nnn[nH]3)cc2)c(=O)[nH]1`, the concentration for half-maximal inhibition (IC50) worked out at 38.9 µM in the experiment with HeLa and 54 µM in the experiment with MCF7.

For the compound `Cn1c(=O)c2c(ncn2CCCCOc2ccc(-c3nnn[nH]3)cc2)n(C)c1=O`, the IC50 is 45.1 µM with HeLa and 59.5 µM in the experiment on MCF7.

Consider `O=c1ccn(CCCCOc2ccc(-c3nnn[nH]3)cc2)c(=O)[nH]1`, for which the IC50 is 25.6 µM with HeLa and 35.8 µM in the experiment on MCF7.

In the case of `Nc1ncnc2c1ncn2CCCCOc1ccc(-c2nnn[nH]2)cc1`, the IC50 in the experiment on HeLa was determined as 38.4 µM; in the experiment on MCF7, 54.5 µM; in experiment [1], 0.00391 µM.

Turning to `O=c1cnn(CCCOc2ccc(-c3nnn[nH]3)cc2)c(=O)[nH]1`, the IC50 came out at 49.3 µM in the experiment with HeLa and 65.6 µM with MCF7.

`O=C1CCc2cc(OCCCCc3nnnn3C3CCCCC3)ccc2N1` [CILOSTAZOL]: the IC50 in experiment [1] came out at 0.00389 µM.

As for `CN(Cc1cnc2nc(N)nc(N)c2n1)c1ccc(C(=O)N[C@@H](CCC(=O)O)C(=O)O)cc1` [METHOTREXATE], the IC50 stood at 27.9 µM in the experiment on HeLa and 49.2 µM in the experiment with MCF7.
